ChEMBL document CHEMBL4765418, “Discovery of novel quinazolinone derivatives as potential anti-HBV and anti-HCC agents” (Eur J Med Chem, 2020)

Columns and labels:
[1] = Cytotoxicity against human HepG2 2.2.15 cells assessed as reduction in cell viability measured after 72 hrs by MTT assay; type: cell-based
Outline: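 HepG2 2.2.15 cells (HBV-producing; grown in DMEM with 10% FBS, penicillin/streptomycin and 0.38 mg/mL G418) seeded in 96-well plates and grown 24 h, then treated 72 h with compounds. Viability read by MTT absorbance at 490 nm relative to untreated cells. CC50 is the dose causing 50% cell death.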

Hepatitis B virus [2] = test: Antiviral activity against HBV infected in human HepG2.2.15 cells assessed as inhibition of HBsAg production supplemented with fresh medium containing compound every 3 days for 6 days by EIA relative to control; type: functional, HepG2 2.2.15; details: time 6 day
Hepatitis B virus [3] = test: Antiviral activity against HBV infected in human HepG2.2.15 cells assessed as inhibition of DNA replication supplemented with fresh medium containing compound every 2 days for 6 days by RT-PCR analysis; type: functional, organism-based; details: HepG2 2.2.15
Outline: (§1)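 HepG2 2.2.15 cells (2×10^5/well, 24-well) left 24 h to recover from trypsinization, then given fresh medium with compound (single-point screen at 0.8 μM), renewed every 2 days for 6 days. Intracellular HBV DNA extracted and quantified by real-time PCR. IC50 is the dose giving 50% inhibition of DNA replication, taken from dose–response.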

Hepatitis B virus [4] = test: (§2) Antiviral activity against HBV infected in human HepG2.2.15 cells assessed as inhibition of DNA replication at 100 uM supplemented with fresh medium containing compound every 2 days for 6 days by RT-PCR analysis relative to control; type: functional; details: HepG2 2.2.15, 144 h, time 6 day
Hepatitis B virus [5] = test: as §2, with “against lamivudine and entecavir-resistant” for “against”, “HBV harboring rtL180 M/rtM204V/rtT184L mutant” for “HBV”; type: functional; details: HepG2 2.2.15, 144 h, time 6 day
[6] = Selectivity index, ratio of CC50 for human HepG2 2.2.15 cells to IC50 for antiviral activity against HBV infected in human HepG2.2.15 cells assessed as inhibition of DNA replication; type: toxicity, cell-based; details: read-out: Ratio CC50/IC50
Hepatitis B virus [7] = test: Antiviral activity against HBV infected in human HepG2.2.15 cells assessed as inhibition of DNA replication at 0.8 uM supplemented with fresh medium containing compound every 2 days for 6 days by RT-PCR analysis relative to control; type: functional; details: HepG2 2.2.15, 144 h, time 6 day; outline: as §1
HepG2 = test: Antiproliferative activity against human HepG2 cells assessed as inhibition of cell proliferation after 72 hrs by MTT assay; type: functional, cell-based; details: HepG2, 72 h
Outline: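 Cells seeded in 96-well plates and grown 24 h to reach exponential growth, then exposed to test compounds in culture medium for 72 h. Viability read by MTT absorbance at 490 nm relative to untreated cells. IC50 is the concentration giving 50% inhibition of proliferation.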

Hepatitis B virus [8] = test: as §2, with “against lamivudine and entecavir-resistant” for “against”, “HBV harboring rtL180 M/rtM204V/rtT184L mutant” for “HBV”, “10” for “100”; type: functional; details: HepG2 2.2.15, 144 h, time 6 day
Hepatitis B virus [9] = test: Antiviral activity against HBV infected in human HepG2.2.15 cells assessed as inhibition of DNA replication at 10 uM supplemented with fresh medium containing compound every 2 days for 6 days by RT-PCR analysis relative to control; type: functional; details: HepG2 2.2.15, 144 h, time 6 day

| Compound | CC50 at 72 h [1] [µM] | inhibition (INH) (Hepatitis B virus [2]) [%] | IC50 (Hepatitis B virus [3]) [µM] | inhibition at 100 µM (Hepatitis B virus [4]) [%] | inhibition at 100 µM (Hepatitis B virus [5]) [%] | selectivity ratio [6] | inhibition at 0.8 µM (Hepatitis B virus [7]) [%] | IC50 (HepG2) [µM] | inhibition at 10 µM (Hepatitis B virus [8]) [%] | inhibition at 10 µM (Hepatitis B virus [9]) [%] |
| --- | --- | --- | --- | --- | --- | --- | --- | --- | --- | --- |
| Nc1ccn([C@@H]2CS[C@H](CO)O2)c(=O)n1 [LAMIVUDINE] | > 100 | 9.09 | < 0.1 | 90 | 15.7 | > 1000 | 84.4 |  |  |  |
| COc1ccccc1CSc1nc2ccc(OCCCN(C)C)cc2c(=O)n1Cc1ccco1 | 8.38 |  |  |  |  |  | 34.4 | 6.76 |  |  |
| CN(C)CCOc1ccc2nc(SCc3ccccc3)n(Cc3ccccc3)c(=O)c2c1 | > 10 |  | 0.68 |  |  | > 14.7 | 65.5 | > 20 |  |  |
| COc1ccccc1CSc1nc2ccc(OCCN(C)C)cc2c(=O)n1Cc1ccccc1 | > 10 |  |  |  |  |  | 11.8 | > 20 |  |  |
| CCN(CC)CCOc1ccc2nc(SCc3cc(C(C)=O)ccc3OC)n(Cc3ccccc3)c(=O)c2c1 | > 10 |  |  |  |  |  | 4.93 | > 20 |  |  |
| CCN(CC)CCOc1ccc2nc(SCc3cc(C(C)=O)ccc3OC)n(Cc3ccco3)c(=O)c2c1 | > 10 |  |  |  |  |  | 45.2 | 17 |  |  |
| COc1ccccc1CSc1nc2ccc(OCCN(C)C)cc2c(=O)n1Cc1ccco1 | > 10 |  | 0.72 |  |  | > 13.9 | 67.1 | > 100 |  |  |
| C=C1[C@H](CO)[C@@H](O)C[C@@H]1n1cnc2c(=O)[nH]c(N)nc21 [ENTECAVIR] |  |  |  |  |  |  |  |  | 18.9 | 96.9 |
| COc1ccccc1CSc1nc2ccc(OCCCN(C)C)cc2c(=O)n1Cc1cccs1 | > 10 |  |  |  |  |  | 21.6 | 8.81 |  |  |
| CCN(CC)CCOc1ccc2nc(SCc3ccccc3)n(Cc3ccccc3)c(=O)c2c1 | > 10 |  | 0.66 |  |  | > 15.2 | 64.5 | > 20 |  |  |
| COc1ccccc1CSc1nc2ccc(OCCCN(C)C)cc2c(=O)n1Cc1ccccc1 | > 10 |  |  |  |  |  | 3.66 | 11.8 |  |  |
| CN(C)CCOc1ccc2nc(SCc3ccccc3)n(Cc3ccco3)c(=O)c2c1 | > 10 |  |  |  |  |  | 21.7 | 17.5 |  |  |
